Assay results from ChEMBL document CHEMBL4364329, “Prodrug Activation by a Viral Protease: Evaluating Combretastatin Peptide Hybrids To Selectively Target Infected Cells” (ACS Med Chem Lett, 2019).
Non-standard residues stand in square brackets, D forms with d. Residues, ends and D or L forms follow the SMILES beside them. ξ: configuration not given here. *: point of attachment. X1 = COc1ccc(/C=C\c2cc(OC)c(OC)c(OC)c2)cc1N*; 2Abz = Nc1ccccc1C(=O)O; ξNle = CCCCC(N)C(=O)O; Bz = O=C(c1ccccc1)*

What was measured:
[1] = Cytotoxicity against human HeLa cells assessed as reduction in cell viability measured after 72 hrs by cell titer blue assay; assay type: cell-based
[2] = Cytotoxicity against human HuH7 cells assessed as reduction in cell viability measured after 24 hrs by cell titer blue assay; assay type: cell-based, Huh-7
[3] = Cytotoxicity against human HuH7 cells assessed as reduction in cell viability measured after 72 hrs by cell titer blue assay; assay type: cell-based, Huh-7
[4] = test system: HeLa; assay: Ratio of compound CC50 to CA4 CC50 for human HeLa cells measured after 72 hrs by cell titer blue assay; assay type: ADME, cell-based
[5] = Ratio of compound CC50 to CA4 CC50 for human HuH7 cells measured after 72 hrs by cell titer blue assay; assay type: ADME, cell-based, Huh-7
[6] = biological target: T1, Genome polyprotein (dengue virus type 2, UniProt P29990); assay: Prodrug activation assessed as Dengue virus serotype 2 NS2B-NS3 protease expressed in Escherichia coli BL21 lambda (DE3) cells-mediated compound hydrolysis in TRIS buffer at pH 9 at 500 uM incubated for 2 hrs by HPLC-UV analysis; details: dengue virus type 2, pH 9, 2 h
Procedure, shortened: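 DENV protease at 1 μM with substrate at 500 μM in pH 9 buffer, incubated 2 h at 37 °C; fraction hydrolysed determined, triplicate wells.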

[7] = test system: dengue virus type 2; assay: Antiviral activity against wild type Dengue virus serotype 2 infected in human HuH7 cells assessed as reduction in viral titer at 25 uM measured after 24 hrs by Cell-Titer Glo luminescent assay relative to control; assay type: functional; details: Huh-7, 24 h
Procedure, shortened: (§1)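 Cells treated 24 h before titer readout; virus-containing supernatant split into duplicates, plaques counted and averaged, reduction calculated versus untreated blank; single-point experiment.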

[8] = biological target: Trypsin (Homo sapiens, UniProt P07477+P07478+P35030); assay: Prodrug activation assessed as trypsin (unknown origin)-mediated compound hydrolysis in TRIS buffer at pH 9 at 100 uM incubated for 2 hrs; assay type: protein assay; details: pH 9, 2 h
[9] = test system: Zika virus; assay: Antiviral activity against Zika virus infected in human HuH7 cells assessed as reduction in viral titer at 5 uM measured after 24 hrs by Cell-Titer Glo luminescent assay relative to control; assay type: functional; details: Huh-7, 24 h
Procedure, shortened: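 Readout began after 24 h. This was a single-point experiment. Virus-containing supernatant was aliquoted in duplicate, plaques were counted and averaged, and reduction was calculated against an untreated blank.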

[10] = test system: HeLa; assay: Cytotoxicity against human HeLa cells assessed as cell doubling time by cell titer blue assay; assay type: cell-based
[11] = test system: dengue virus type 2; assay: Antiviral activity against wild type Dengue virus serotype 2 infected in human HuH7 cells assessed as reduction in viral titer measured after 24 hrs by Cell-Titer Glo luminescent assay; assay type: functional, organism-based; details: Huh-7, 24 h
[12] = test system: Huh-7; assay: Cytotoxicity against human HuH7 cells assessed as induction of mitosis after 24 hrs; assay type: cell-based; details: huh-7, 24 h
[13] = test system: Huh-7; assay: Cytotoxicity against human HuH7 cells assessed as cell doubling time by cell titer blue assay; assay type: cell-based
[14] = biological target: T1, Genome polyprotein; assay: Inhibition of Dengue virus NS2B-NS3 protease using FRET Abz-Nle-Lys-Arg-Arg-Ser-3-(NO2)Tyr as substrate
[15] = test system: Zika virus; assay: Antiviral activity against Zika virus infected in human HuH7 cells assessed as reduction in viral titer at 50 uM measured after 24 hrs by Cell-Titer Glo luminescent assay relative to control; assay type: functional; details: Huh-7, 24 h; procedure, shortened: as §1
[16] = biological target: T1, Genome polyprotein; assay: Inhibition of Dengue virus serotype 2 NS2B-NS3 protease expressed in Escherichia coli BL21 lambda (DE3) cells preincubated with enzyme for 15 mins followed by 2-Abz-Nle-Lys-Arg-Arg-Ser-(3-NO2)-Tyr-NH2 FRET substrate addition measured for 15 mins by fluorescence analysis

SMILES | CC50 at 72 h [1] | CC50 at 24 h [2] | CC50 at 72 h [3] | Ratio [4] | selectivity ratio at 72 h [5] | Drug metabolism [6] | inhibition at 25 µM [7] | Drug metabolism [8] | inhibition at 5 µM [9] | Time [10] | EC50 [11] | Activity [12] | Time [13] | IC50 [14] | inhibition at 50 µM [15] | IC50 [16]
COc1ccc(/C=C\c2cc(OC)c(OC)c(OC)c2)cc1NC(=O)[C@H](CO)NC(=O)[C@H](CCCNC(=N)N)NC(=O)[C@H](CCCCN)NC(=O)c1ccccc1 | 61.8 nM | 77.9 µM | 134 nM | 20 to 2000 | 20 to 2000 | 6.3% | 61% | – | – | – | – | – | – | – | – | –
COc1ccc(/C=C\c2cc(OC)c(OC)c(OC)c2)cc1NC(=O)CNC(=O)CNC(=O)[C@H](CCCNC(=N)N)NC(=O)[C@H](CCCNC(=N)N)NC(=O)c1ccccc1 (Bz-RRGG-X1) | 19.5 nM | 59.7 µM | 24 nM | 20 to 2000 | 20 to 2000 | 42% | 55% | Metabolite_Detected | – | – | – | – | – | – | – | –
COc1ccc(/C=C\c2cc(OC)c(OC)c(OC)c2)cc1NC(=O)CCNC(=O)[C@H](CCCNC(=N)N)NC(=O)[C@H](CCCNC(=N)N)NC(=O)c1ccccc1 | 952 nM | 190 µM | 156 nM | 20 to 2000 | 20 to 2000 | 6.7% | 57% | – | – | – | – | – | – | – | – | –
COc1ccc(/C=C\c2cc(OC)c(OC)c(OC)c2)cc1N | 1.47 nM | > 100 µM | 3.93 nM | 20 to 2000 | 20 to 2000 | Metabolite_Notdetected | 66% | – | 84% | – | – | – | – | – | – | –
COc1ccc(/C=C\c2cc(OC)c(OC)c(OC)c2)cc1NC(=O)[C@H](C)NC(=O)[C@H](CCCNC(=N)N)NC(=O)[C@H](CCCCN)NC(=O)c1ccccc1 | 24.6 nM | > 100 µM | 71.6 nM | 20 to 2000 | 20 to 2000 | 5.2% | 69% | – | – | – | – | – | – | – | – | –
COc1ccc(/C=C\c2cc(OC)c(OC)c(OC)c2)cc1O [COMBRETASTATIN A4] | 0.428 nM | 38.3 µM | 1.05 nM | – | – | Metabolite_Notdetected | – | – | 70% | 24 h | 870 nM | Toxic | 48 h | – | – | –
COc1ccc(/C=C\c2cc(OC)c(OC)c(OC)c2)cc1NC(=O)[C@H](CCCNC(=N)N)NC(=O)[C@@H](N)CCCNC(=N)N | – | – | – | – | – | – | – | – | – | – | – | – | – | 6.3 µM | – | –
COc1ccc(/C=C\c2cc(OC)c(OC)c(OC)c2)cc1NC(=O)CNC(=O)[C@H](CCCNC(=N)N)NC(=O)[C@H](CCCCN)NC(=O)c1ccccc1 | 78.2 nM | > 100 µM | 172 nM | 20 to 2000 | 20 to 2000 | 32% | 53% | – | – | – | – | – | – | – | – | –
COc1ccc(/C=C\c2cc(OC)c(OC)c(OC)c2)cc1NC(=O)CN | 37.7 nM | 173 µM | 26.9 nM | 20 to 2000 | 20 to 2000 | Metabolite_Notdetected | 69% | – | – | – | – | – | – | – | – | –
COc1ccc(/C=C\c2cc(OC)c(OC)c(OC)c2)cc1NC(=O)[C@H](C)NC(=O)[C@H](CCCNC(=N)N)NC(=O)[C@H](CCCNC(=N)N)NC(=O)c1ccccc1 | 65.7 nM | 111 µM | 191 nM | 20 to 2000 | 20 to 2000 | 36% | 57% | – | – | – | – | – | – | – | – | –
COc1ccc(/C=C\c2cc(OC)c(OC)c(OC)c2)cc1NC(=O)CNC(=O)[C@H](CCCNC(=N)N)NC(=O)[C@H](CCCNC(=N)N)NC(=O)c1ccccc1 | 7.2 nM | 88.6 µM | 26.6 nM | 20 to 2000 | 20 to 2000 | 39% | 84% | – | – | – | – | – | – | – | – | –
COc1ccc(/C=C\c2cc(OC)c(OC)c(OC)c2)cc1NC(=O)[C@H](CO)NC(=O)[C@H](CCCNC(=N)N)NC(=O)[C@H](CCCNC(=N)N)NC(=O)c1ccccc1 | 29.2 nM | > 100 µM | 23.1 nM | 20 to 2000 | 20 to 2000 | 3.4% | 51% | Metabolite_Detected | – | – | – | – | – | – | 92% | 25 µM
COc1ccc(/C=C\c2cc(OC)c(OC)c(OC)c2)cc1NC(=O)[C@H](C)N | 6.69 nM | 123 µM | 6.03 nM | 20 to 2000 | 20 to 2000 | Metabolite_Notdetected | 64% | – | – | – | – | – | – | – | – | –
CCCCC(NC(=O)c1ccccc1N)C(=O)N[C@@H](CCCCN)C(=O)N[C@@H](CCCNC(=N)N)C(=O)N[C@@H](CCCNC(=N)N)C(=O)N[C@@H](CO)C(=O)N[C@@H](Cc1ccc(O)cc1)C(N)=O (stereo partly drawn) (H-[2Abz][ξNle]KRRSY-NH2) | – | – | – | – | – | 94% | – | – | – | – | – | – | – | – | – | –
